For experiment [1], the target named is T1, Ephrin type-B receptor 4 (Homo sapiens, UniProt P54760).
T1 sequence (P54760 whole entry): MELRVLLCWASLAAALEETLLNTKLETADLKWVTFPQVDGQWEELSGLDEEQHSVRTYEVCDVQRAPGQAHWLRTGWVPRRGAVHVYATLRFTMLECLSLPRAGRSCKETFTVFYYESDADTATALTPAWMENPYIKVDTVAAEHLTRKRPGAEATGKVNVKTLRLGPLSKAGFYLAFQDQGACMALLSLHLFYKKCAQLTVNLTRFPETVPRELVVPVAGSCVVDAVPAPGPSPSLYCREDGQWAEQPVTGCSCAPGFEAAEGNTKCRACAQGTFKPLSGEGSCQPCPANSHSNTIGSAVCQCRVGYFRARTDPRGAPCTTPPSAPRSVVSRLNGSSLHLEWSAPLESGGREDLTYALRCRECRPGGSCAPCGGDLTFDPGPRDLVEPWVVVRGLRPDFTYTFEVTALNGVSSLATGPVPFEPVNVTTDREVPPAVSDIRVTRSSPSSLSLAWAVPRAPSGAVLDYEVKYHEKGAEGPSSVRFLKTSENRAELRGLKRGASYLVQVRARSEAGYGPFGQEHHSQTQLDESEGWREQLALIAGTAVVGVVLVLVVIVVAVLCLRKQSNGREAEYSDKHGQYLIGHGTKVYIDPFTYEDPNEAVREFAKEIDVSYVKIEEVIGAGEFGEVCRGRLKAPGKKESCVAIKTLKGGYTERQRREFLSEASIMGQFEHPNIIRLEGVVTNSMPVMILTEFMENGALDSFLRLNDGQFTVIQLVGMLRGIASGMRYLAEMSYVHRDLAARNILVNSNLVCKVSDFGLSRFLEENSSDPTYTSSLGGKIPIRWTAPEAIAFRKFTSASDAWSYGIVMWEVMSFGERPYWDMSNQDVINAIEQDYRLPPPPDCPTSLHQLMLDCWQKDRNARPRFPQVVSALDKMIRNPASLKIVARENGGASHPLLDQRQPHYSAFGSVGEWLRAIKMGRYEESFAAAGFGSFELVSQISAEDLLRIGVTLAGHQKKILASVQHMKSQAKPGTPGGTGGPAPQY
Briefly: Inhibition of EphB4 in presence of 1 uM radiolabeled ATP. In a few lines: (§1)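 Radiometric enzymatic assay run by a contract lab (Reaction Biology) on the recombinant catalytic domain of each kinase, with radiolabeled ATP at 1 μM. IC50 taken from a 10-dose response.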

The target in experiment [2] is T2, Ephrin type-B receptor 4 (Homo sapiens) (UniProt P54760).
T2 sequence (whole entry): T1 sequence (P54760 whole entry)
Briefly: Inhibition of EphB4 at 30 uM in presence of 30 uM ATP. The procedure, abridged: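 EphB4 kinase, FRET enzymatic assay run in house with a commercial EphB4 assay kit. ATP at 30 μM, compound at 30 μM. Read-out is percent inhibition at that single concentration.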

Experiment [3] concerns the target T1, Ephrin type-B receptor 4. Briefly: Inhibition of EphB4 by FRET assay in presence of 30 uM ATP. The procedure, abridged:
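In-house FRET enzymatic assay of EphB4 using a commercial EphB4 kit, ATP 30 μM. IC50 derived from concentration-response.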

The target of experiment [4] is Epidermal growth factor receptor (Homo sapiens, UniProt P00533). Put plainly: Inhibition of recombinant EGFR catalytic domain in presence of 1 uM radiolabeled ATP. In a few lines:
as §1

In experiment [5] the target is Insulin-like growth factor 1 receptor (Homo sapiens) (UniProt P08069). Briefly: Inhibition of recombinant IGF1R catalytic domain in presence of 1 uM radiolabeled ATP. The procedure, abridged:
as §1

In experiment [6] the target is Tyrosine-protein kinase ABL1 (Homo sapiens, UniProt P00519). Briefly: Inhibition of recombinant Abl1 catalytic domain in presence of 1 uM radiolabeled ATP. In a few lines:
as §1

The target in experiment [7] is Proto-oncogene tyrosine-protein kinase Src (Homo sapiens, UniProt P12931). Briefly: Inhibition of recombinant Src catalytic domain in presence of 1 uM radiolabeled ATP. In a few lines:
as §1

The target in experiment [8] is Tyrosine-protein kinase Lck (Homo sapiens, UniProt P06239). Put plainly: Inhibition of recombinant Lck catalytic domain in presence of 1 uM radiolabeled ATP. The procedure, abridged:
as §1

Experiment [9] addresses T1, Ephrin type-B receptor 4. Briefly: Inhibition of human full length EphB4 expressed in MEF cells assessed as inhibition of human ephrin B2/FC chimera-stimulated receptor autophosphorylation. In kind it is cell-based. In a few lines:
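Cellular EphB4 phosphorylation assay run by a contract lab (ProQinase) in murine embryonal fibroblasts (MEF) expressing exogenous full-length human EphB4. Cells were stimulated 2 h with human Ephrin-B2/Fc chimera to induce receptor tyrosine autophosphorylation. Read-out is inhibition of that autophosphorylation.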

Molecules are shown by their SMILES. Activity calls are given as the source filed them. The rule behind the calls is not given here.

As a reminder, the IC50 is the concentration needed to halve the response being measured. Usually inhibition stands for the change of the read-out against control, counted positive when it falls.

Chain of Tyrosine-protein kinase Lck (P06239 whole entry, the tested form may be a part): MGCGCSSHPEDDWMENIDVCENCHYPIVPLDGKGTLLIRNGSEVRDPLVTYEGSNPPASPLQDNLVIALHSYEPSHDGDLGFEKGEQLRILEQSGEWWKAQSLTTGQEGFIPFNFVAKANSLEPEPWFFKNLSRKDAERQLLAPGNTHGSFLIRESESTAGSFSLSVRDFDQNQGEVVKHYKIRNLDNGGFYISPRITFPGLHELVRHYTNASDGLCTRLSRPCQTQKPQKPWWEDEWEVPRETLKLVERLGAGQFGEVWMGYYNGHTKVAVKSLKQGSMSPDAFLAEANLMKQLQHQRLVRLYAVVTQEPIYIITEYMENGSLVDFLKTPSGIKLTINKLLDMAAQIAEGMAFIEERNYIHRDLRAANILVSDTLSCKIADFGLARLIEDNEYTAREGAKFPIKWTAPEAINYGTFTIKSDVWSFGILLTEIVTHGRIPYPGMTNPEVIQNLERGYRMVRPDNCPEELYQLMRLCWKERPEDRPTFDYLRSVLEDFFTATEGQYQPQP
Chain of Tyrosine-protein kinase ABL1 (P00519 whole entry, the tested form may be a part): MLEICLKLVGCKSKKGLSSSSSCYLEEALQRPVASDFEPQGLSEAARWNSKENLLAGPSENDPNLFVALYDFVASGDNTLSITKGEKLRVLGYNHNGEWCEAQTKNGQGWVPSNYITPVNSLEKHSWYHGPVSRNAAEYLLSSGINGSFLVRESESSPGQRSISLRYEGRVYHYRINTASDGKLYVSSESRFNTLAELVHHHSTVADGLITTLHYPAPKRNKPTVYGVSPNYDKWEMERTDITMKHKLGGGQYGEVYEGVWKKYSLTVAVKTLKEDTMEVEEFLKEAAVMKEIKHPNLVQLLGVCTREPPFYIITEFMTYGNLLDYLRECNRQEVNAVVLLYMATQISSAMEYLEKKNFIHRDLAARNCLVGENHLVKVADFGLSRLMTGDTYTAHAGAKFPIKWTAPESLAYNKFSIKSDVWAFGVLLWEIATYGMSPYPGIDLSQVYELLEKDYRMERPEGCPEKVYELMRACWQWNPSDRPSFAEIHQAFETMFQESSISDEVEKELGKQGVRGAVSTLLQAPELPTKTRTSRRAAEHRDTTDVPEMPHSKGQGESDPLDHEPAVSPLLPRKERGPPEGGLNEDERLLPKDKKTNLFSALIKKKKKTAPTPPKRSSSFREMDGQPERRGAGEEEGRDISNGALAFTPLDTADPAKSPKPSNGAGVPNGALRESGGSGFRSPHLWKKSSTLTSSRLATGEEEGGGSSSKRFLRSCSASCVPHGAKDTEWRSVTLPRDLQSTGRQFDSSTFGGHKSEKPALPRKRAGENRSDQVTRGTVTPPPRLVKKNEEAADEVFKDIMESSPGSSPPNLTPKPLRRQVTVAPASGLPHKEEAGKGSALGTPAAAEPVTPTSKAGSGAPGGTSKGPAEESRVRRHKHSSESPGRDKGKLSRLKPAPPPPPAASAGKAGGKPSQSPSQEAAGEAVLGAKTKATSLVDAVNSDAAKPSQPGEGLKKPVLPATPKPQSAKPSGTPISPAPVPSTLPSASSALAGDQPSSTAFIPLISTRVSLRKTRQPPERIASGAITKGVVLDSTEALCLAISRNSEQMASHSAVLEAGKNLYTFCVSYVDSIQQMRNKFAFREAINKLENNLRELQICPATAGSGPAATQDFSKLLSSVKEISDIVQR
Chain of Epidermal growth factor receptor (P00533 whole entry, the tested form may be a part): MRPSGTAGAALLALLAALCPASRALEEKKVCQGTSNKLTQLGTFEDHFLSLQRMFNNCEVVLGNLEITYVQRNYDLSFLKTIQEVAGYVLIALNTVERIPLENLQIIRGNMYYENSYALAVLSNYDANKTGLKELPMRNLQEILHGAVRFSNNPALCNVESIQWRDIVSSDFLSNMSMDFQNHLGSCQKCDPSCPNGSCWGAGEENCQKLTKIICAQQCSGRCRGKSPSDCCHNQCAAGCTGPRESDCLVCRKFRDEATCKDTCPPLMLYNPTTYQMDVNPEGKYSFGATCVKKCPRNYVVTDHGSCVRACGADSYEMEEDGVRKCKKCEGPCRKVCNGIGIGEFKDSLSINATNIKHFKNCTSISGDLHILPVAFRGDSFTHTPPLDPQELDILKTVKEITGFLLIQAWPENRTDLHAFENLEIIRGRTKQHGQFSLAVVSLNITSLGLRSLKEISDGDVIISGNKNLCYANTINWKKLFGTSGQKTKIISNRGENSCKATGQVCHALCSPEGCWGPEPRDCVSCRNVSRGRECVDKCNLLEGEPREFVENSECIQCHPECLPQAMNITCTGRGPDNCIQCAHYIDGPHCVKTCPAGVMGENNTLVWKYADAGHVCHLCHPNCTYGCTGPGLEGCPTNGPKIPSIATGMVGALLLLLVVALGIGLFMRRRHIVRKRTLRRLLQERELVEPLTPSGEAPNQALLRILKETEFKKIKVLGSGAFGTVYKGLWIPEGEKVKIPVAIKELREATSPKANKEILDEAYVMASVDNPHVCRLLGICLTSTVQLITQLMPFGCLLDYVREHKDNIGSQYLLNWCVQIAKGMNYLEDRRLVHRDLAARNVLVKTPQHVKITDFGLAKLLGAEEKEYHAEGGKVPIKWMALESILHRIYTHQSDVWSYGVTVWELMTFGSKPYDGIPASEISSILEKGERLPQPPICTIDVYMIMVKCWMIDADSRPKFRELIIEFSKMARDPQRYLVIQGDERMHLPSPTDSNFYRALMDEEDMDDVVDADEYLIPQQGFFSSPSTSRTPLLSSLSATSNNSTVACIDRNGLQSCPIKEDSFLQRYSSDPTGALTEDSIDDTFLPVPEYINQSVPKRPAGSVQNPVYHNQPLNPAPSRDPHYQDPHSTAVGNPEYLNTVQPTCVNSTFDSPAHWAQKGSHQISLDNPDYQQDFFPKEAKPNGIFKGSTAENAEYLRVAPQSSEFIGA
Chain of Insulin-like growth factor 1 receptor (Homo sapiens) (P08069 31-736 limits assumed): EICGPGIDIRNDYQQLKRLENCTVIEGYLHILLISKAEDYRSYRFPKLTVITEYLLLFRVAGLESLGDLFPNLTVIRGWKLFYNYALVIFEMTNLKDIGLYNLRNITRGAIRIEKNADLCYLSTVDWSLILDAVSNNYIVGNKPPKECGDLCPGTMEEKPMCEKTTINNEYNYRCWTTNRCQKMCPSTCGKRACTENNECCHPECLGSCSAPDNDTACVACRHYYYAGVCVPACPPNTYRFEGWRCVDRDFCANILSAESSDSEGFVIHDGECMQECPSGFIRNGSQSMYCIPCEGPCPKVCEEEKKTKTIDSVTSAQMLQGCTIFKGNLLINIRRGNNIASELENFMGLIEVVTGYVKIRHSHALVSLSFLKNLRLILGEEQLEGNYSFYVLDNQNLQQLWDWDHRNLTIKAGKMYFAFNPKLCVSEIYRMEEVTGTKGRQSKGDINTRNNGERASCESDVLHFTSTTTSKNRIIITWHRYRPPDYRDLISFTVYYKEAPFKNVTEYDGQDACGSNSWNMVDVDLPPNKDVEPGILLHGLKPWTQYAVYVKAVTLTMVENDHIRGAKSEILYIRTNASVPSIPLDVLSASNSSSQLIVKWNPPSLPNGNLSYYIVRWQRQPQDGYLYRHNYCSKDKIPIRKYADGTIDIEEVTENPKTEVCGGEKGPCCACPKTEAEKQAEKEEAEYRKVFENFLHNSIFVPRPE
Chain of Insulin-like growth factor 1 receptor (Homo sapiens) (P08069 741-1367 limits assumed): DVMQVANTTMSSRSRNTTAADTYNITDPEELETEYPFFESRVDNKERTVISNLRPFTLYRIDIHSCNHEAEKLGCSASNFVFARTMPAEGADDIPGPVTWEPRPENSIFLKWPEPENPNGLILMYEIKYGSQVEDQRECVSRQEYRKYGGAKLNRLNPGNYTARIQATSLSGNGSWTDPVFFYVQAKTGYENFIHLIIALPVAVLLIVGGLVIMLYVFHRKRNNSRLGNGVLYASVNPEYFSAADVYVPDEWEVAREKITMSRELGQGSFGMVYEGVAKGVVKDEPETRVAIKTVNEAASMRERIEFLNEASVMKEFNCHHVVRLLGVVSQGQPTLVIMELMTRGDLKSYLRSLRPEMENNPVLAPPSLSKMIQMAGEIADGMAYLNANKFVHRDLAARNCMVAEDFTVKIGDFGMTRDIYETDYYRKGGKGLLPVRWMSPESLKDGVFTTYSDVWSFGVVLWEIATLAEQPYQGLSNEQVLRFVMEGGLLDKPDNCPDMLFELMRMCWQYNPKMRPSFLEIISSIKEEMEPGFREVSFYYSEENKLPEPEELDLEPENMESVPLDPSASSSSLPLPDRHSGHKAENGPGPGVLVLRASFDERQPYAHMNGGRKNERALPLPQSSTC
Chain of Proto-oncogene tyrosine-protein kinase Src (P12931 2-536 limits assumed): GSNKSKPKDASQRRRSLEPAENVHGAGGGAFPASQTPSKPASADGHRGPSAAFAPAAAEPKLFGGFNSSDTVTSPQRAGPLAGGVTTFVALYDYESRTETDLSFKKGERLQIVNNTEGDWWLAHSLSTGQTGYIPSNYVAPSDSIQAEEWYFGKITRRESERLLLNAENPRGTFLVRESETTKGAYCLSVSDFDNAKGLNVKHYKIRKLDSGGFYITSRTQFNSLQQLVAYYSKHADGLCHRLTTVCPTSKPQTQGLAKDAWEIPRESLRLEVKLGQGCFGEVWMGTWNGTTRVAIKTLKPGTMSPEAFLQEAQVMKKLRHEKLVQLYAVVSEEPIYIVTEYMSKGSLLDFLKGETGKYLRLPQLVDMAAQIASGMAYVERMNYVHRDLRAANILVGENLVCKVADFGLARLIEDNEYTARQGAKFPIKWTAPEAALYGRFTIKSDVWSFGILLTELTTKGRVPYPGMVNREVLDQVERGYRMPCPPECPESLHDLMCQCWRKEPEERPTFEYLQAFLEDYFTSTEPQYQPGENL

In the case of `Cc1ccccc1-n1c(=O)c2c(c3c(N)ncnc31)CCCC2`, on Ephrin type-B receptor 4 [1], the IC50 was 8400 nM. Also, in experiment [2], the inhibition is 48%.

For `COc1ccc(-n2c(=O)c3c(c4c(N)ncnc42)CCCC3)cc1`, the inhibition in experiment [2] is 37%.

In the case of `COc1cccc(-n2c(=O)c3c(c4c(N)ncnc42)CCCC3)c1`, the IC50 on Ephrin type-B receptor 4 [3] stood at 9400 nM; at Ephrin type-B receptor 4 [1], 5200 nM. Further, the inhibition in experiment [2] was 75%.

In the case of `Cc1ccc(O)cc1-n1c(=O)c2c(c3c(N)ncnc31)CCCC2`, the IC50 was determined as 1620 nM in [4]; 300 nM at Ephrin type-B receptor 4 [3]; 864 nM in [6]; 338 nM in experiment [7]; 160 nM on Ephrin type-B receptor 4 [1]; 1380 nM in [8]. Besides, the IC50 on Ephrin type-B receptor 4 [9] was determined as 930 nM. For the same compound, the inhibition result in experiment [5] was “inactive”.

On to `COc1ccccc1-n1c(=O)c2c(c3c(N)ncnc31)CCCC2`, for which, in experiment [2], the inhibition came to 5%.

For `COc1ccccc1-n1c(=O)c2c(c3c(N)ncnc31)CC(C)(C)OC2`, the inhibition in experiment [2] was determined as 0%.

Regarding `COc1cccc(-n2c(=O)c3c(c4c(N)ncnc42)CC(C)(C)OC3)c1`, the IC50 at Ephrin type-B receptor 4 [1] was found to be 14300 nM. Further, the inhibition in experiment [2] was found to be 38%.

The record behind these values is ChEMBL document CHEMBL2150975, “Discovery of a novel chemotype of tyrosine kinase inhibitors by fragment-based docking and molecular dynamics” (ACS Med Chem Lett, 2012).
